In ChEMBL document CHEMBL4130378, “Discovery of pentacyclic triterpene 3β-ester derivatives as a new class of cholesterol ester transfer protein inhibitors” (Eur J Med Chem, 2017):

Assays:
[1] = Octanol-water partition coefficient, log P of the compound at pH 7.4 by HPLC based shake flask method; type: physicochemical
[2] = target: T1, Cholesteryl ester transfer protein (Homo sapiens, UniProt P11597); assay: Inhibition of recombinant human CETP after 3 hrs using fluorescent cholesteryl containing HDL after 3 hrs by fluorescence assay
T1 sequence (P11597 whole entry): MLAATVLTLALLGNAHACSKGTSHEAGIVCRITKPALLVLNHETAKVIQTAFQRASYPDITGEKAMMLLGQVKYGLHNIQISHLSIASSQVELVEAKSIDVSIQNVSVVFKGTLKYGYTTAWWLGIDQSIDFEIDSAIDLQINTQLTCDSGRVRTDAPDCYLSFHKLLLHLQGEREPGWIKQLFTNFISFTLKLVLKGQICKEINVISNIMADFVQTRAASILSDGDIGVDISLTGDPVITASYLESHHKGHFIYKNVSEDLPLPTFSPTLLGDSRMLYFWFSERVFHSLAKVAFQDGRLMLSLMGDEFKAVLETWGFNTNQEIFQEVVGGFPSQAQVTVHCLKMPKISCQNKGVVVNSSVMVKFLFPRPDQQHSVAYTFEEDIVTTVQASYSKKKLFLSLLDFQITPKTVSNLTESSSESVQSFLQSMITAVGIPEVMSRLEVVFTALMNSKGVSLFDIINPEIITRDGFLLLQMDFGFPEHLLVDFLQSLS

[3] = target: T2, Pancreatic triacylglycerol lipase (Sus scrofa, UniProt P00591); assay: Inhibition of porcine pancreatic lipase using 2,3-dimercaptopropan-1-ol tributyrate as substrate preincubated for 5 mins followed by substrate addition measured after 30 mins by colorimetric assay
T2 sequence (P00591 whole entry): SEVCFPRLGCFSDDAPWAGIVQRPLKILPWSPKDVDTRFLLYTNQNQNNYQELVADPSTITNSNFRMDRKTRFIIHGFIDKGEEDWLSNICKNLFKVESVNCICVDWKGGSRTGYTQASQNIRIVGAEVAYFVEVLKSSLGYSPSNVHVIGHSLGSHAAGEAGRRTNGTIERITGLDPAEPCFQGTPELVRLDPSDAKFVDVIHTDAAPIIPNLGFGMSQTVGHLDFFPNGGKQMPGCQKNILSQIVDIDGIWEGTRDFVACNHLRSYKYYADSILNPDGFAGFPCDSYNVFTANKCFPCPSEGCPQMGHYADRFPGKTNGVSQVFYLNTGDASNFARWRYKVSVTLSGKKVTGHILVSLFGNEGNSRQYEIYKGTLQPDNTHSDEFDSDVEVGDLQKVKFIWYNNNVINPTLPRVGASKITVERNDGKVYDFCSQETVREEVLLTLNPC

[4] = MRT (0 to 48 hrs) in normal fed guinea pig at 30 mg/kg administered via oral gavage by LC-MS/MS analysis; type: ADME, organism-based, Cavia porcellus; settings: in vivo
[5] = MRT (0 to infinity) in normal fed guinea pig at 30 mg/kg administered via oral gavage by LC-MS/MS analysis; type: ADME, organism-based, Cavia porcellus; settings: in vivo
[6] = AUC (0 to 48 hrs) in normal fed guinea pig at 30 mg/kg administered via oral gavage by LC-MS/MS analysis; type: ADME, organism-based, Cavia porcellus; set-up: time < 48 hr, dose 30 mg/kg, route oral; settings: in vivo
[7] = AUC (0 to infinity) in normal fed guinea pig at 30 mg/kg administered via oral gavage by LC-MS/MS analysis; type: ADME, organism-based, Cavia porcellus; set-up: dose 30 mg/kg, route oral, time infinity; settings: in vivo
[8] = Cmax in normal fed guinea pig at 30 mg/kg administered via oral gavage by LC-MS/MS analysis; type: ADME, organism-based, Cavia porcellus; set-up: dose 30 mg/kg, route oral; settings: in vivo
[9] = Tmax in normal fed guinea pig at 30 mg/kg administered via oral gavage by LC-MS/MS analysis; type: ADME, organism-based, Cavia porcellus; settings: in vivo
[10] = Terminal half life in normal fed guinea pig at 30 mg/kg administered via oral gavage by LC-MS/MS analysis; type: ADME, organism-based, Cavia porcellus; settings: in vivo, read-out: beta t1/2 (converted)
Cavia porcellus [11] = assay: Drug level in normal fed guinea pig treated with 3-beta-[(2-Carboxyphenyl)carbonyloxy]-olean-12-en-28-oic acid at 30 mg/kg administered via oral gavage by LC-MS/MS analysis; type: ADME, organism-based; settings: in vivo
Mus musculus [12] = assay: Antihyperlipidemic activity in transgenic ap2-CETPTg mouse model assessed as increase in plasma HDL cholesterol levels at 30 mg/kg, po qd for 14 days measured 2 hrs post dose on day 14 by automated lipid analyzer relative to control; type: functional
How it was run: (§1)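 ap2-CETPTg mice, which express human CETP in adipose tissue. Oral 30 mg/kg once daily for two weeks in DMSO/cremophor/saline 3:4:93. Retro-orbital blood drawn 2 h after the day-14 dose. HDL-C, LDL-C, TG and TC measured on an automated lipid analyzer, mean ± SD (n ≥ 6), versus control group.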

Mus musculus [13] = assay: Hypolipidemic activity in transgenic ap2-CETPTg mouse model assessed as reduction in plasma LDL cholesterol levels at 30 mg/kg, po qd for 14 days measured 2 hrs post dose on day 14 by automated lipid analyzer relative to control; type: functional; set-up: scale not given: the % may be the effect or the level left; how it was run: as §1
Mus musculus [14] = assay: Hypolipidemic activity in transgenic ap2-CETPTg mouse model assessed as reduction in plasma triglyceride levels at 30 mg/kg, po qd for 14 days measured 2 hrs post dose on day 14 by automated lipid analyzer relative to control; type: functional; set-up: scale not given: the % may be the effect or the level left; how it was run: as §1
Mus musculus [15] = assay: Hypolipidemic activity in transgenic ap2-CETPTg mouse model assessed as reduction in plasma total cholesterol levels at 30 mg/kg, po qd for 14 days measured 2 hrs post dose on day 14 by automated lipid analyzer relative to control; type: functional; set-up: scale not given: the % may be the effect or the level left; how it was run: as §1
Cavia porcellus [16] = assay: Antihyperlipidemic activity in normal fed guinea pig model assessed as increase in plasma HDL cholesterol level at 30 mg/kg administered via oral gavage as qd for 14 days measured 2 hrs post dose on day 14 relative to control; type: functional
How it was run: (§2)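 Male guinea pigs, 12 weeks old, on normal diet. Gavage at 30 mg/kg once daily for two weeks. Retro-orbital plasma collected 2 h after dosing on day 14. HDL-C and LDL-C reported as mean ± SD (n ≥ 6) versus vehicle control group.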

Cavia porcellus [17] = assay: Hypolipidemic activity in normal fed guinea pig model assessed as reduction in plasma LDL cholesterol levels at 30 mg/kg administered via oral gavage as qd for 14 days measured 2 hrs post dose on day 14 relative to control; type: functional; set-up: scale not given: the % may be the effect or the level left; how it was run: as §2
Cavia porcellus [18] = assay: Antihyperlipidemic activity in high-fat fed guinea pig model assessed as increase in plasma HDL cholesterol level at 30 mg/kg administered via oral gavage as qd for 14 days measured 2 hrs post dose on day 14 relative to control; type: functional
How it was run: (§3)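 Male guinea pigs, 12 weeks old, fed a high-fat diet (2.5% coconut oil, 0.25% cholesterol) for two weeks. Gavage at 30 mg/kg once daily for two weeks while the diet continued. Plasma taken retro-orbitally 2 h after the day-14 dose. HDL-C, LDL-C, TG and TC reported as mean ± SD (n ≥ 6) versus the untreated high-fat model group.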

Cavia porcellus [19] = assay: Hypolipidemic activity in high-fat fed guinea pig model assessed as reduction in plasma LDL cholesterol levels at 30 mg/kg administered via oral gavage as qd for 14 days measured 2 hrs post dose on day 14 relative to control; type: functional; set-up: scale not given: the % may be the effect or the level left; how it was run: as §3
Cavia porcellus [20] = assay: Hypolipidemic activity in high-fat fed guinea pig model assessed as reduction in plasma triglyceride levels at 30 mg/kg administered via oral gavage as qd for 14 days measured 2 hrs post dose on day 14 relative to control; type: functional; set-up: scale not given: the % may be the effect or the level left; how it was run: as §3
Cavia porcellus [21] = assay: Hypolipidemic activity in high-fat fed guinea pig model assessed as reduction in plasma total cholesterol levels at 30 mg/kg administered via oral gavage as qd for 14 days measured 2 hrs post dose on day 14 relative to control; type: functional; set-up: scale not given: the % may be the effect or the level left; how it was run: as §3
Cavia porcellus [22] = assay: Toxicity in normal fed guinea pig model assessed as effect on systolic blood pressure at 30 mg/kg administered via oral gavage as qd for 14 days; type: organism-based; settings: in vivo, 336 h
Cavia porcellus [23] = assay: Toxicity in high-fat fed guinea pig model assessed as effect on systolic blood pressure at 30 mg/kg administered via oral gavage as qd for 14 days; type: organism-based; settings: in vivo, 336 h
[24] = Aqueous solubility of the compound; type: physicochemical; settings: buffer
Cavia porcellus [25] = assay: Drug metabolism in normal fed guinea pig assessed as formation of oleanolic acid at 30 mg/kg administered via oral gavage by LC-MS/MS analysis; type: ADME, organism-based; settings: in vivo

With `Cc1cc(C)c2c(c1)[C@@H](N(Cc1cc(C(F)(F)F)cc(C(F)(F)F)c1)c1nnn(C)n1)CCCN2C[C@H]1CC[C@H](C(=O)O)CC1` [EVACETRAPIB] the logD [1] was 0.51.

`C=C(C)[C@@H]1CC[C@]2(C(=O)O)CC[C@]3(C)[C@H](CC[C@@H]4[C@@]5(C)CC[C@H](OC(=O)CCCC(=O)O)C(C)(C)[C@@H]5CC[C@]43C)[C@@H]12` gave an IC50 ([2]; read-out: IC50) of 38 µM.

In the case of `CC(=O)O[C@H]1CC[C@]2(C)[C@H]3CC=C4[C@@H]5CC(C)(C)CC[C@]5(C(=O)O)CC[C@@]4(C)[C@]3(C)CC[C@H]2C1(C)C` [ACETYL OLEANOLIC ACID], the IC50 [2] is reported as “Not Active”.

In the case of `C=C(C)[C@@H]1CC[C@]2(C(=O)O)CC[C@]3(C)[C@H](CC[C@@H]4[C@@]5(C)CC[C@H](O)C(C)(C)[C@@H]5CC[C@]43C)[C@@H]12` [BETULINIC ACID], the IC50 [2] is reported as “Not Active”.

`CC1(C)CC[C@]2(C(=O)O)CC[C@]3(C)C(=CC[C@@H]4[C@@]5(C)CC[C@H](O)C(C)(C)[C@@H]5CC[C@]43C)[C@@H]2C1` [OLEANOLIC_ACID] gave an IC50 [3] of 182 µM, an MRT last [4] of 11.7 h and an MRT inf [5] of 15 h. It also gave an AUC(0-t) at 48 h [6] of 291 ng·h/mL, an AUC(0-inf) [7] of 312 ng·h/mL and a Cmax [8] of 52.2 ng/mL. For the same molecule, the Tmax [9] was 0.75 h, the half-life [10] was 11.7 h and the Drug metabolism (Cavia porcellus [11]) was “Metabolite_Detected”.

With `CC1(C)CC[C@]2(C(=O)O)CC[C@]3(C)C(=CC[C@@H]4[C@@]5(C)CC[C@H](OC(=O)c6ccccc6C(=O)O)C(C)(C)[C@@H]5CC[C@]43C)[C@@H]2C1` the IC50 ([2]; read-out: IC50) was 2.3 µM, the Activity (Mus musculus [12]) was 11.1% and the MRT last [4] was 14.9 h. For the same molecule, the MRT inf [5] was 23.4 h, the Activity (Mus musculus [13]) was 34.2% and the Activity (Mus musculus [14]) was 29.3%. It also gave an Activity (Mus musculus [15]) of 5.8%, an Activity (Cavia porcellus [16]) of 32.3% and an Activity (Cavia porcellus [17]) of 19.8%. It also gave an Activity (Cavia porcellus [18]) of 72.8%, an Activity (Cavia porcellus [19]) of 40.8% and an Activity (Cavia porcellus [20]) of 27.3%. The Activity (Cavia porcellus [21]) was 20.3%, the Activity (Cavia porcellus [22]) was “Non-Toxic” and the Activity (Cavia porcellus [23]) was “Non-Toxic”. For the same molecule, the logD [1] was 0.49, the AUC(0-t) at 48 h [6] was 9340 ng·h/mL and the AUC(0-inf) [7] was 10900 ng·h/mL. The Cmax [8] was 1270 ng/mL, the Tmax [9] was 1.46 h and the half-life [10] was 18.8 h. The solubility [24] was “Soluble” and the Drug metabolism (Cavia porcellus [25]) was “Metabolite_Detected”.

`C[C@H]1[C@H](C)CC[C@]2(C(=O)O)CC[C@]3(C)C(=CC[C@@H]4[C@@]5(C)CC[C@H](OC(=O)CCCC(=O)O)C(C)(C)[C@@H]5CC[C@]43C)[C@H]12` gave an IC50 ([2]; read-out: IC50) of 3.4 µM.

For `CCC(CC)CC1(C(=O)Nc2ccccc2SC(=O)C(C)C)CCCCC1` [DALCETRAPIB], the logD [1] was 0.92.

`C[C@H]1[C@H](C)CC[C@]2(C(=O)O)CC[C@]3(C)C(=CC[C@@H]4[C@@]5(C)CC[C@H](O)C(C)(C)[C@@H]5CC[C@]43C)[C@H]12` [URSOLIC ACID] gave an IC50 ([2]; read-out: IC50) of 46.6 µM.
